From ChEMBL document CHEMBL3124841, “Discovery of vinyl sulfones as a novel class of neuroprotective agents toward Parkinson's disease therapy” (J Med Chem, 2014)
Calls of active or inactive are those of the source. The calls are words filed in the database; no cut-off is given here.

Tests used:
[1] = biological target: T1, Nuclear factor erythroid 2-related factor 2 (Mus musculus) (UniProt Q60795); test: Induction of Nrf2-dependent NQO1 protein expression in mouse CATH.a cells at 10 uM after 24 hrs by western blot analysis relative to control; format: cell-based
T1 sequence (whole entry): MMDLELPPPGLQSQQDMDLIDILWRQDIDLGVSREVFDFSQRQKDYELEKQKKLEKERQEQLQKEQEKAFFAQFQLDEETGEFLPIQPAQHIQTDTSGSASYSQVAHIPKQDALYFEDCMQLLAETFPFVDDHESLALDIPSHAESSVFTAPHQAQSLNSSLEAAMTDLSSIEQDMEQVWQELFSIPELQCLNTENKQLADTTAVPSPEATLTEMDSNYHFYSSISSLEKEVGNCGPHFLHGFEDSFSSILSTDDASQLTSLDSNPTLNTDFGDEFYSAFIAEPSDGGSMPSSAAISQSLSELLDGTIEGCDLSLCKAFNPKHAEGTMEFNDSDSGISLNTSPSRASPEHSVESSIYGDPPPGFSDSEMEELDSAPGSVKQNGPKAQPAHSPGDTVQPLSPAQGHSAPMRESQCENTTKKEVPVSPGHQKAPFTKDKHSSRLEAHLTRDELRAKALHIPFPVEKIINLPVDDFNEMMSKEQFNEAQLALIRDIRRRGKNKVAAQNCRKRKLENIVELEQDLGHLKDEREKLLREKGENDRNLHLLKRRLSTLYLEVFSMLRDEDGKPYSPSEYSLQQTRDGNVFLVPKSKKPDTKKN
Method in brief: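 Cells (CATH.a) exposed to graded concentrations for 24 h, lysed in RIPA buffer with protease inhibitors. Equal protein separated on 10% SDS gel, blotted; primary antibodies overnight at 4 °C, HRP secondary, chemiluminescence. Densitometry normalized to β-actin. At least duplicate cultures, fold of untreated control ± SEM.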

[2] = Cytotoxicity against mouse CATH.a cells assessed as cell viability at 0.1 to 2 uM after 72 hrs by LDH activity assay; format: cell-based
Method in brief: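 Seeded at 2.4 × 10⁴ CATH.a cells/well and exposed to the agent alone for 72 h. LDH in culture medium measured with 0.26 mM NADH, 2.87 mM pyruvate in 100 mM potassium phosphate pH 7.4; absorbance at 340 nm followed 5 min at 2 s intervals, room temperature. Duplicate cultures minimum; % untreated control ± SEM.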

Mus musculus [3] = test: Inhibition of motor deficits in MPTP-induced C57Bl/6 mouse parkinson's disease model assessed as number of successful steps taken on the apparatus at 10 mg/kg/day, po for 3 days administered first dose at 24 hrs prior to first injection of 4X 20 mg/kg, ip MPTP challenge by vertical grid test (reference value: 75.4 +/-6.2%); format: functional; set-up: scale not given: the % may be the effect or the level left
[4] = Cytotoxicity against mouse CATH.a cells assessed as cell viability at 0.1 to 2 uM after 72 hrs by ATP assay; format: cell-based
Method in brief: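 CATH.a cells seeded at 2.4 × 10⁴ cells/well, exposed to the agent alone for 72 h. Viability read as cellular ATP by CellTiter-Glo luminescence (2 min lysis, 10 min room temperature, 1 min read). At least duplicate cultures, percent of untreated control ± SEM.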

[5] = biological target: T1, Nuclear factor erythroid 2-related factor 2 (Mus musculus); test: Induction of Nrf2-dependent NQO1 gene expression in mouse CATH.a cells at 0.1 uM after 6 hrs by RT-PCR analysis; format: cell-based
Method in brief: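 CATH.a cells grown in RPMI 1640 with 8% horse serum and 4% FBS, exposed to graded concentrations for 6 h. mRNA analysed by RT-PCR with gene-specific primers, products run on 1% agarose gel, band densitometry normalized to GAPDH. At least duplicate cultures; fold induction versus untreated control ± SEM.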

Mus musculus [6] = species on record: Mus musculus; test: Neuroprotection against BH4-induced mouse CATH.a cell death assessed as cell viability at 0.1 uM treated for 20 hrs prior to BH4 challenge for 24 hrs by ATP assay; format: functional
Method in brief: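 CATH.a cells (2.4 × 10⁴/well) pretreated with graded concentrations for 20 h, then challenged with 200 μM BH4 for a further 24 h. Viability as cellular ATP by CellTiter-Glo luminescence. At least duplicate cultures, percent of untreated control ± SEM, compared with BH4-treated cells.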

fold change (FC) [1]: 4.43 | Activity [5]: inactive
SMILES: COc1ccccc1S(=O)(=O)/C=C/c1ccccc1Cl
Activity [2]: Non-toxic | Activity (Mus musculus [3]): 96.9% | Activity [4]: Non-toxic | Activity (Mus musculus [6]): Active
